Results reported in ChEMBL document CHEMBL3853352, “Anti-tubercular activities of 5,6,7,8-tetrahydrobenzo[4,5]thieno[2,3-d]pyrimidin-4-amine analogues endowed with high activity toward non-replicative Mycobacterium tuberculosis” (Bioorg Med Chem, 2016).
In brackets after ≈: the same amount, converted by molar mass.

Legend:
[1] = test system: Mycobacterium tuberculosis; experiment: Antimycobacterial activity against Mycobacterium tuberculosis H37Rv after 7 days by MABA; format: functional; settings: 168 h
Summary of the method: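 M. tuberculosis H37Rv inoculum taken from fresh LJ medium, resuspended in 7H9-S (7H9, 0.1% casitone, 0.5% glycerol, OADC), adjusted to McFarland No. 1 and diluted 1:20. Serial two-fold drug dilutions in 7H9-S, with growth and sterile controls. Incubated 7 days at 37 °C in normal atmosphere, then alamar blue added and incubated overnight. MIC = lowest concentration preventing the blue-to-pink change.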

[2] = Cytotoxicity against mouse RAW264.7 cells assessed as inhibition of cell proliferation at 50 ug/ml after 48 hrs by MTT assay; format: toxicity
Summary of the method: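 RAW 264.7 mouse macrophages grown in RPMI with 10% FBS and penicillin/streptomycin, then seeded at about 5000 cells/well on poly-L-lysine-coated plates. Pre-incubated 24 h at 37 °C, 5% CO2, then exposed to compound for 48 h. MTT (0.5 mg/ml) added for 3 h and formazan read at 595 nm.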

[3] = molecular target: T1, L-lysine-epsilon aminotransferase (Mycobacterium tuberculosis) (UniProt P9WQ77); experiment: Inhibition of Mycobacterium tuberculosis LAT at 25 uM
T1 sequence (whole entry): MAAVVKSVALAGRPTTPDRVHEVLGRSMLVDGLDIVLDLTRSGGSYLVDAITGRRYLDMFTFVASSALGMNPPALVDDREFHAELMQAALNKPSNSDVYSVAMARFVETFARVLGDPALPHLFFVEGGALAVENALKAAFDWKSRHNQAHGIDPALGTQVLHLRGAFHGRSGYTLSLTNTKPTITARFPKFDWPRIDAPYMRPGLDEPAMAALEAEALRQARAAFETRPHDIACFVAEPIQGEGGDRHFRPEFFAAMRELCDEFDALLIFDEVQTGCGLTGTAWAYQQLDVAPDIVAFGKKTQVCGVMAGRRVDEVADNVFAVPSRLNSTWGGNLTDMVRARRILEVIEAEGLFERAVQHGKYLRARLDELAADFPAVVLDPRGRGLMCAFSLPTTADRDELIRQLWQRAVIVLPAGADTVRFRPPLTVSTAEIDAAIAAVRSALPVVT

[4] = test system: Mycobacterium tuberculosis H37Rv; experiment: Inhibition of Mycobacterium tuberculosis ADH assessed as decrease in conversion of L-alanine to pyruvate at 25 uM by measuring NADH by spectrophotometry
[5] = test system: Mycobacterium tuberculosis; experiment: Antimycobacterial activity against dormant stage of Mycobacterium tuberculosis H37Rv assessed as reduction in bacterial growth under nutrient starved conditions at 10 ug/ml for 7 days measured after 28 days; format: functional
Summary of the method: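 H37Rv grown in 7H9/OADC, washed twice and resuspended in PBS, then held in sealed bottles at 37 °C for 6 weeks. Starved cultures exposed to compound at 10 ug/ml for 7 days. Cells diluted 10-fold serially to 10^-6 in 7H9/OADC and plated in triplicate. Incubated 28 days at 37 °C without agitation; wells with visible growth scored positive and MPN calculated.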

[6] = Inhibition of Mycobacterium tuberculosis ADH assessed as decrease in conversion of L-alanine to pyruvate by measuring NADH by spectrophotometry; set-up: species or system Mycobacterium tuberculosis H37Rv
Summary of the method: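 Mtb L-AlaDH oxidative deamination of L-alanine to pyruvate at 37 °C. NADH formation read at 340 nm. Compounds tested from 25 µM to 0.5 µM. Background read from the reaction mixture without enzyme. IC50 values calculated from the concentration series.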

| Structure (SMILES) | MIC [1] [µM] | inhibition at 48 h, 50 ug/ml [2] [%] | inhibition [3] [%] | inhibition [4] [%] | fold change (FC) [5] | IC50 [6] [µM] |
| --- | --- | --- | --- | --- | --- | --- |
| c1ccc(CNc2nc(-c3ccccc3)nc3sc4c(c23)CCCC4)cc1 | 33.6 (≈ 12.5 µg/mL) | 26.5 | < 50 | 50 | >1 | 9.68 |
| CO[C@H]1/C=C/O[C@@]2(C)Oc3c(C)c(O)c4c(O)c(c(/C=N/N5CCN(C)CC5)c(O)c4c3C2=O)NC(=O)/C(C)=C\C=C\[C@H](C)[C@H](O)[C@@H](C)[C@@H](O)[C@@H](C)[C@H](OC(C)=O)[C@@H]1C [RIFAMPIN] | 0.23 (≈ 0.189 µg/mL) | 9.56 |  |  | 2 | > 25 |
| COc1c(N2C[C@@H]3CCCN[C@@H]3C2)c(F)cc2c(=O)c(C(=O)O)cn(C3CC3)c12 [MOXIFLOXACIN] | 1.26 (≈ 0.506 µg/mL) |  |  |  | 2.7 | > 25 |
| NNC(=O)c1ccncc1 [ISONIAZID] | 0.66 (≈ 0.0905 µg/mL) | 12.2 |  |  | 1.2 | > 25 |
| COc1ccc(Nc2nc(C3CC3)nc3sc4c(c23)CCCC4)cc1 | 17.8 (≈ 6.25 µg/mL) | 34.4 | < 50 |  | >1 | > 25 |
| c1ccc(CNc2nc(C3CC3)nc3sc4c(c23)CCCC4)cc1 | 18.6 (≈ 6.25 µg/mL) | 23.1 | < 50 | 50 | >1 | 4.23 |
| Cc1cccc(C)c1Nc1nc(-c2ccccc2)nc2sc3c(c12)CCCC3 | 8.11 (≈ 3.13 µg/mL) | 25.5 | < 50 | 50 | >1 | 8.82 |
| Cc1ccc(C)c(Nc2nc(C3CC3)nc3sc4c(c23)CCCC4)c1 | 35.8 (≈ 12.5 µg/mL) | 16.3 | < 50 | 50 | >1 | 2.07 |
| c1ccc(CCNc2nc(-c3ccccc3)nc3sc4c(c23)CCCC4)cc1 | 64.8 (≈ 25 µg/mL) | 24.6 | < 50 | 50 | >1 | 5.6 |
| Brc1ccc(Nc2nc(-c3ccccc3)nc3sc4c(c23)CCCC4)cc1 | 28.6 (≈ 12.5 µg/mL) | 20.4 | < 50 | 50 | >1 | 8.7 |
| CCc1nc(Nc2cc(C)ccc2C)c2c3c(sc2n1)CCCC3 | 74.1 (≈ 25 µg/mL) | 29.9 | < 50 |  |  | > 25 |
| Clc1ccc(Nc2nc(C3CC3)nc3sc4c(c23)CCCC4)cc1 | 8.78 (≈ 3.12 µg/mL) | 15.5 | < 50 | 50 |  | 11.1 |
| Cc1cccc(C)c1Nc1nc(C2CC2)nc2sc3c(c12)CCCC3 | 17.9 (≈ 6.25 µg/mL) | 13.5 | < 50 | 50 | >1 | 7.55 |
| Brc1ccc(Nc2nc(C3CC3)nc3sc4c(c23)CCCC4)cc1 | 15.6 (≈ 6.25 µg/mL) | 33.4 | < 50 | 50 | >1 | 8.93 |
| CCc1nc(Nc2ccc(Cl)cc2)c2c3c(sc2n1)CCCC3 | 18.2 (≈ 6.25 µg/mL) | 15.6 | < 50 | 50 | >1 | 4.94 |
| Cc1ccc(Nc2nc(C3CC3)nc3sc4c(c23)CCCC4)cc1 | 74.5 (≈ 25 µg/mL) | 16.2 | < 50 | 50 |  | 13.4 |
| CCc1nc(Nc2ccc(C)cc2)c2c3c(sc2n1)CCCC3 | 77.3 (≈ 25 µg/mL) | 15.6 | < 50 | 50 | >1 | 3.26 |
| CCc1nc(Nc2ccc(F)cc2)c2c3c(sc2n1)CCCC3 | 38.2 (≈ 12.5 µg/mL) | 14 | < 50 | 50 | >1 | 6.05 |
